Laboratory results reported in ChEMBL document CHEMBL4422642, “Antiproliferative and Antimigratory Effects of a Novel YAP-TEAD Interaction Inhibitor Identified Using in Silico Molecular Docking” (J Med Chem, 2019).
pEC50, pIC50: −log10 of the molar value. Activity calls are given as the source filed them. The rule behind the calls is not given here.

Key:
Rattus norvegicus [1] = organism: Rattus norvegicus; test: Inhibition of TEAD in rat VSMC assessed as reduction in PAI1 m-RNA expression at 60 uM by RT-qPCR analysis
Procedure, shortened: (§1)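 Rat aortic VSMCs (male Sprague-Dawley, 10% FCS/DMEM) were treated with 60 μM compound for 6 h; n = 3. Total RNA was reverse-transcribed with random primers and quantified by SYBR Green qPCR. Data were normalized to nonstimulated controls.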

[2] = molecular target: Transcriptional enhancer factor TEF-5 (Homo sapiens, UniProt Q99594); test: Inhibition of Gal4-fused TEAD3 (unknown origin) interaction with YAP expressed in human HeLa cells assessed as basal transcriptional activity level after 6 hrs by nanoluciferase reporter gene assay; format: cell-based
Rattus norvegicus [3] = organism: Rattus norvegicus; test: Inhibition of TEAD in rat VSMC assessed as reduction in CTGF m-RNA expression at 60 uM by RT-qPCR analysis; procedure, shortened: as §1
HeLa [4] = test: Inhibition of Gal4 expression in human HeLa cells assessed as basal transcriptional activity level at 100 uM after 6 hrs by nanoluciferase reporter gene assay; format: functional, cell-based
HeLa [5] = test: Antiproliferative activity against human HeLa cells assessed as reduction in EdU incorporation after 24 hrs by Hoechst 33342 staining-based fluorescence assay; format: functional, cell-based
Procedure, shortened: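 Click-iT EdU assay. Cells were treated with compound for 24 h total, with 10 μM EdU present for the final labeling period. Cells were then fixed in 4% formaldehyde, stained for EdU and counterstained with Hoechst 33342 for 20 min. EdU-positive nuclei were counted in at least three fields per well; n = 4.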

VSMC [6] = test: Inhibition of PGK1 m-RNA expression in rat VSMC at 60 uM by RT-qPCR analysis; format: functional, cell-based; procedure, shortened: as §1
Rattus norvegicus [7] = organism: Rattus norvegicus; test: Inhibition of TEAD in rat VSMC assessed as reduction in MYOC m-RNA expression at 60 uM by RT-qPCR analysis; procedure, shortened: as §1
VSMC [8] = test: Antiproliferative activity against human VSMC assessed as reduction in EdU incorporation after 18 hrs by Hoechst 33342 staining-based fluorescence assay; format: functional, cell-based
[9] = molecular target: T1, Serum response factor (Homo sapiens) (UniProt P11831); test: Inhibition of SRF (unknown origin) mediated VP16 transcription expressed in human HeLa cells assessed as basal transcriptional activity level up to 100 uM after 6 hrs by nanoluciferase reporter gene assay; format: cell-based
T1 sequence (whole entry): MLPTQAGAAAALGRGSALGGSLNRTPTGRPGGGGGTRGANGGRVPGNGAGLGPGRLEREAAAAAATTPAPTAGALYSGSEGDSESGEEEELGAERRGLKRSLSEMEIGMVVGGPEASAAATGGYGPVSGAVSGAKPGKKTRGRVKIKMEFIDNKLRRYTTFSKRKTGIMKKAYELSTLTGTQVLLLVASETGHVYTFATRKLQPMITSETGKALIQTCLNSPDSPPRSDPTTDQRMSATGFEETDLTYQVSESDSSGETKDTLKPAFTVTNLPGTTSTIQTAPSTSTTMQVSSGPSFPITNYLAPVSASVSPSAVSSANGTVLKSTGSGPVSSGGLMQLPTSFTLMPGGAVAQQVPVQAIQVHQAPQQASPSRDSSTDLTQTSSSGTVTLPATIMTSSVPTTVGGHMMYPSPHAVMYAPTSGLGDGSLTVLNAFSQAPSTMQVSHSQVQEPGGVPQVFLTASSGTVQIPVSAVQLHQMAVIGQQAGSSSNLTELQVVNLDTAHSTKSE

[10] = molecular target: Transcriptional enhancer factor TEF-3 (Homo sapiens, UniProt Q15561); test: Inhibition of Gal4-fused TEAD4 (unknown origin) interaction with YAP expressed in human HeLa cells assessed as basal transcriptional activity level after 6 hrs by nanoluciferase reporter gene assay; format: cell-based
Sequence of Transcriptional enhancer factor TEF-3 (Q15561 whole entry, the tested form may be a part): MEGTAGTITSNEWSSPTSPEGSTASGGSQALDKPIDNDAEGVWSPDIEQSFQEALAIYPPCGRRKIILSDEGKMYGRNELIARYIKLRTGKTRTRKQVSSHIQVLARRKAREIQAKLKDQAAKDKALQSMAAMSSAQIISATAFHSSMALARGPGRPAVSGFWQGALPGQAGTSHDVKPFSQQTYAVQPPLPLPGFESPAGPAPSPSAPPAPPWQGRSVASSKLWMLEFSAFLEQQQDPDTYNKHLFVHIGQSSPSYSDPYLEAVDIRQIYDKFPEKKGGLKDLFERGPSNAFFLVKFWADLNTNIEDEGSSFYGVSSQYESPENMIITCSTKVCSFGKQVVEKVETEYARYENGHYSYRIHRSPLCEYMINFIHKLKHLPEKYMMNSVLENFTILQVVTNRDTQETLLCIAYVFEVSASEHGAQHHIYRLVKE

Sequence of Transcriptional enhancer factor TEF-5 (Q99594 whole entry, the tested form may be a part): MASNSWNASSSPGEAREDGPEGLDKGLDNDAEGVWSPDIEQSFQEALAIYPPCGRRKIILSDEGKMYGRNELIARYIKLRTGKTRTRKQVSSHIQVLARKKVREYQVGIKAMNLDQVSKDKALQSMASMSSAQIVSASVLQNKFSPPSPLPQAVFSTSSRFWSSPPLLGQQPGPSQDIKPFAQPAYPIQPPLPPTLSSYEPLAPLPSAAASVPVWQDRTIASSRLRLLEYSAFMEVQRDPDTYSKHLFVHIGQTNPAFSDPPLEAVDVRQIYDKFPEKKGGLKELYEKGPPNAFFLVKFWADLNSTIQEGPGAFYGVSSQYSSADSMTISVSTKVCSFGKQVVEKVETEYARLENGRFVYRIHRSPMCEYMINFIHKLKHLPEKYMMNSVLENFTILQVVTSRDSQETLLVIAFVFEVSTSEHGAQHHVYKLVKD

Cc1ccc2c(c1)c1c3n2CCNC3CCC1 (stereo not given) [PIRLINDOLE]
inhibition (Rattus norvegicus [1]): Active
pIC50 [2]: 4.36
inhibition (Rattus norvegicus [3]): Active
inhibition (HeLa [4]): inactive
Activity (HeLa [5]): Dose-dependent effect
inhibition (VSMC [6]): inactive
inhibition (Rattus norvegicus [7]): Active
pEC50 (VSMC [8]): 5.82
inhibition [9]: inactive
pIC50 [10]: 4.44
